# Source: PubChem (Sanford-Burnham Center for Chemical Genomics)
# A selection: hits, their analogues and other compounds. The true share with any hit is near 4.1%.
# UPR CHOP act: activators of apoptotic arm of unfolded protein response (CHOP); activation, % at 10 µM; 0.34% of 330,000 active; CHO-CHOP luciferase reporter, UPR activation, luminescence; percent of tunicamycin response over DMSO baseline;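 active = at 10 µM dose, activation of 40% or more, normalized to positive control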;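 note: 100% = tunicamycin at 10 µg/mL and 0% = DMSO alone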
#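 Material: CHO-CHOP cells, stable luciferase reporter of PERK-eIF2a-CHOP signalling; quantity: 500 reporter cells seeded per well; buffer or medium: F12 medium containing 10% fetal bovine serum; compound: one dose, 10 µM in 0.5% DMSO; incubation: 6 h compound treatment, 37 °C; measured by: Steady-Glo luciferase luminescence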
# UBC13 polyUb: inhibitors of human UBC13 polyubiquitin chain formation. TR-FRET. inhibition, % at 20 µM. 0.47% of 330,000 active. AID 485273; in the data active = inhibition above about 45%, passing the limit was not always enough
# Apaf-1 inh: inhibitors of human Apaf-1 apoptosome; O14727; reconstituted apoptosome caspase-3 activity, DEVD-Rh110 fluorescence; inhibition, % at 20 µM; 0.71% of 330,000 active; active = inhibition of at least 40% at 20 µM;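 note: plate controls were DMSO wells for no effect and DEVD-CHO caspase inhibitor wells for full effect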
# Target sequence (O14727 whole entry, looked up): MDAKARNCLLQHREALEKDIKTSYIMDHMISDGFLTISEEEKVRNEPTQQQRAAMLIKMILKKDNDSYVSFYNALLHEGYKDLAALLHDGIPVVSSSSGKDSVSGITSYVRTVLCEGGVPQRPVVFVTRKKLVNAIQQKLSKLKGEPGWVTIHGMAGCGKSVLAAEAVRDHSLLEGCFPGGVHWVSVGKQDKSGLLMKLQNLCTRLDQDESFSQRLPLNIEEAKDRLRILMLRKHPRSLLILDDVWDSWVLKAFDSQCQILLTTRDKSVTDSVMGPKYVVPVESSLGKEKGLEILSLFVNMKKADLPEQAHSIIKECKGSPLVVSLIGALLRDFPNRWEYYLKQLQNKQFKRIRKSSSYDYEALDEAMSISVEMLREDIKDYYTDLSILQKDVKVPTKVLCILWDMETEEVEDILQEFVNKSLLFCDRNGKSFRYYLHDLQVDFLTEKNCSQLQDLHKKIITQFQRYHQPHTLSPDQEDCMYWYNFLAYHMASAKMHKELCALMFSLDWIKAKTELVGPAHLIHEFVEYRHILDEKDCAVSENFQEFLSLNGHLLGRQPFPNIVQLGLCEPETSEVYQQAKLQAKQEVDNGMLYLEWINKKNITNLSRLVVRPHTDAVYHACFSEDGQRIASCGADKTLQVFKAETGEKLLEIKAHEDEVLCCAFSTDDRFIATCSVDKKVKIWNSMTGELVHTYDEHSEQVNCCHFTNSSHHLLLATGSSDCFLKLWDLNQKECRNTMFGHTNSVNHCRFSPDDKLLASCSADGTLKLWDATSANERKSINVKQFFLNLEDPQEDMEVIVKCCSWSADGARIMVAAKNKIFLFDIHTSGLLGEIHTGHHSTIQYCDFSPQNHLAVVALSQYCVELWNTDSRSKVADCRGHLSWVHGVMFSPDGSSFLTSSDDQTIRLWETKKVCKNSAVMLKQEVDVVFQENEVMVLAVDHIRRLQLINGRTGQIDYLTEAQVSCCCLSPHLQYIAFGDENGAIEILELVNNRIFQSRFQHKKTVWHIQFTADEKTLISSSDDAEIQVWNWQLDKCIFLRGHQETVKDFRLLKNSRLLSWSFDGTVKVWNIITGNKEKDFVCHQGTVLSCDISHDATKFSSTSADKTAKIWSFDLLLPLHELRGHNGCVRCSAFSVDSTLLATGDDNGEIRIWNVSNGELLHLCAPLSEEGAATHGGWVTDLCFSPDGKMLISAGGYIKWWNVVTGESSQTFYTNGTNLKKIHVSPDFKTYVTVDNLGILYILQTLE
#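 Assay system – apoptosome proteins · Medium – Hepes buffer, pH 7.5 · Also added – cytochrome c with DEVD-Rh110 · Timing – 30 min compound preincubation, 50 min activation, room temperature · Detection – Rh110 fluorescence, excitation 480 nm, emission 540 nm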
# Mdm2-MdmX inh: disrupts the human Mdm2-MdmX interaction | O15151+Q00987 | SaOS-2 split-luciferase Mdm2/MdmX complementation, luminescence | inhibition, % at 8 µM | 3% of 330,000 active | AID 485346;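 active = inhibition of at least 50% at 8 µM in the primary screen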
# XBP1 UPR activ: activators of adaptive arm of unfolded protein response (XBP1). CHO-XBP1 luciferase reporter, IRE1-XBP1 UPR activation, luminescence; percent of tunicamycin response, DMSO as zero. activation, % at 20 µM. 0.33% of 330,000 active. AID 463104;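 active = versus positive control, 20 µM dose yields 30% or more activation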;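 note: 100% = tunicamycin at 10 µg/mL and 0% = DMSO only wells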
#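 assay system = CHO-XBP1 luciferase reporter cells | amount = 1000 cells/well | buffer or medium = F12 plus 10% FBS | compound dosing = single point, 20 µM final compound, 1% DMSO | incubation = 16-18 h cell attachment at 37 °C, then 6 h compound exposure | detection = Steady-Glo luminescence read | controls = tunicamycin 10 µg/mL and vehicle-only wells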
# Mdm2 MdmX conf: confirmation of human Mdm2/MdmX interaction inhibitors. shares compounds with Mdm2-MdmX inh. 55% of 10,000 active. Mdm2-MdmX binding, luminescent assay. inhibition, % at 8 µM; in the data active = inhibition above about 40%
# FLuc counter: inhibits full-length luciferase, flagging false Mdm2/MdmX hits; AID 504607; inhibition, % at 8 µM; 77% of 6,200 active; SaOS-2 full-length luciferase counterscreen, luminescence; shares compounds with Mdm2-MdmX inh;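 active = mean inhibition at 8 µM reaching about 37%, which flags the compound as non-specific, limit read from the data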;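 note: p53-null SaOS-2 cells with luciferase driven by a doxycycline-inducible promoter; compound on cells about two nights before reading with doxycycline added after day one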
# Starred values were filed as active, the others as inactive; nt = no result given.
SMILES,UPR CHOP act,UBC13 polyUb,Apaf-1 inh,Mdm2-MdmX inh,XBP1 UPR activ,Mdm2 MdmX conf,FLuc counter
CC(C)Oc1ccc(C(CCNCc2ccc(O)cc2)c2ccccc2)cc1 (stereo unspecified),0,32,13,91*,-4,70*,58*
COc1ccc(C2OC(=O)Cc3cc(OC)c(OC)cc32)cc1 (stereo unspecified),-1,2,-2,9,-3,nt,nt
COc1ccc(CNC(=O)CN(c2ccc(OC)cc2)S(=O)(=O)c2c(C)nn(C)c2C)cc1,-1,4,-9,10,-3,nt,nt
CN(C)CC/C=C1\c2ccccc2Sc2cc(F)c(Cl)cc21,2,31,9,66*,13,28,78*
COc1ccc(CCC(=O)OC(C)C(=O)c2ccc(C)cc2)cc1 (stereo unspecified),-1,-5,13,67*,-1,-3,nt
Cc1cccc(Cn2nc(C(C)(C)C)cc2C(=O)Nc2ccc(F)cc2)c1,0,-3,4,87*,0,81*,31
CC1(C)CC(NC(=O)c2sc3cc(Cl)ccc3c2Cl)CC(C)(C)N1,4,15,1,87*,4,62*,46*
COc1cccc(C(=O)N(C)c2nnc(-c3ccncc3)s2)c1,-1,4,1,5,-2,nt,nt
CCOC(=O)Cc1csc(NC(=O)CCCCCN2C(=O)c3ccccc3C2=O)n1,1,9,-13,19,-5,nt,nt
COc1cccc(NC(=O)Nc2nc(SC)ns2)c1,4,-1,-4,-66,-5,nt,nt
Cc1ccc2c(C)nc(Nc3nc(CSc4nnnn4-c4ccccc4)cc(=O)[nH]3)nc2c1,-2,-7,-2,89*,0,61*,63*
COc1ccc(C(=O)N/C(=C\c2ccco2)C(=O)OCc2ccco2)cc1,4,-13,-1,14,-2,nt,nt
CC1=NN(c2nc(-c3ccc(C)cc3)cs2)C(=O)C1N=Nc1ccccc1O (stereo unspecified),2,-89,17,72*,1,80*,32
C=CCNC(=O)N1CCC(c2nc3ccccc3s2)CC1,-2,-2,1,-23,-5,nt,nt
Cc1cc2c(cc1S(=O)(=O)N1CCN(c3ccc(Cl)cc3)CC1)OCCN2C,-2,-3,10,85*,-2,4,nt
C/C(=N\NC(=O)c1ccccc1Cl)c1ccccn1,21,-24,-1,48,7,nt,nt
Cc1cc2c(=O)n(Cc3ccco3)c(SCC(=O)N3CCCc4ccccc43)nc2s1,1,-7,8,57*,4,21,nt
COc1ccc(C2=Nn3c(nnc3-c3ccccc3OC)SC2)cc1OCC1CC1,2,10,30,74*,22,66*,86*
C#CCOCCOCCOCCNc1nc(N2CCN(C(=O)CCCCCCCCCCNC(=O)[C@@H]([C@H](C)O)n3cc(C)nn3)CC2)nc(N2CCN(C(=O)CCCCCCCCCCNC(=O)[C@@H]([C@H](C)O)n3cc(C)nn3)CC2)n1,-2,22,30,27,-1,nt,nt
Cc1ccc2c(c1)sc(-c1ccc(N(C)C)cc1)[n+]2C,11,-21,6,79*,0,79*,47*
COc1cc(/C=N\NC(=O)c2ccc(-c3ccccc3)cc2)cc(OC)c1O,4,2,5,13,2,nt,nt
COCCn1c(C)cc(C(=O)CSc2nc3ccccc3s2)c1C,-3,2,6,66*,-4,70*,146*
C(=N\Nc1nc(Nc2ccccc2)nc(Nc2ccccc2)n1)/c1ccncc1,0,-2,12,29,3,nt,nt
COc1ccc(-n2nc3ccc(NS(C)(=O)=O)cc3n2)cc1Cl,3,5,8,10,4,nt,nt
C=CCC[C@H](Cc1ccc(F)cc1)C(=O)OC[C@@H](Cc1c[nH]c2ccccc12)NC(=O)[C@@H](CC=C)CC(=O)N(CCO)Cc1ccccc1,10,6,14,86*,2,13,nt
SMILES,UPR CHOP act,UBC13 polyUb,Apaf-1 inh,Mdm2-MdmX inh,XBP1 UPR activ,Mdm2 MdmX conf,FLuc counter
O=C(CNc1cccc(S(=O)(=O)N2CCOCC2)c1)N1CCc2ccccc21,2,5,-10,-1,3,nt,nt
O=C1c2ccccc2NC(c2ccc(-c3ccc(Br)cc3)o2)N1O (stereo unspecified),-2,-7,20,73*,1,56*,31
Cc1[nH]c(=O)c(C(=O)/C=C/c2ccccc2F)c2c1CCCC2,25,-5,11,80*,0,99*,53*
CCC1CN(C(=O)N2CCC(C(=O)NCCc3ccc(OC)cc3OC)CC2)c2ccccc2O1 (stereo unspecified),-2,-2,5,23,-5,nt,nt
CCOC(=O)c1c(CSCc2ccccc2)oc2ccc(O)c(CN(C)C)c12,0,24,-10,54*,5,47*,65*
Fc1ccc(-n2cc(-c3ccccc3)c3c(N4CCOCC4)ncnc32)cc1,0,-1,16,63*,0,59*,67*
CCOC(=O)[C@H]1[C@H]2COc3ccc(Br)cc3[C@@H]2N2C(=O)CN(Cc3ccc(F)cc3)C(=O)[C@@]12C,1,5,21,11,-2,nt,nt
CNS(=O)(=O)c1cc(Nc2ncnc3sccc23)ccc1C,3,10,-2,25,0,nt,nt
Cc1ccc(C(=O)N[C@@H](C)CN2C3=NC[C@H](C(C)C)N3C[C@H]2Cc2ccc(O)cc2)cc1Br,4,42,15,7,2,nt,nt
C#CCOCCOCCOCCNc1nc(N2CCN(C(=O)Cn3cc(CC(C)O)nn3)CC2)nc(N2CCN(C(=O)[C@H](C)n3cc(CCCN=C(N)N)nn3)CC2)n1 (stereo partly specified),-1,-16,21,16,0,nt,nt
Cc1cc(NC(=O)CCC(=O)N(CC(=O)NC2CCCC2)c2ccccc2)no1,-1,2,-1,-5,-3,nt,nt
CC1CCN(C(=O)c2ccc(S(=O)(=O)Cc3cccc(F)c3)c([N+](=O)[O-])c2)CC1,3,3,-2,56*,-2,50*,72*
CC(COc1ccccc1Cc1ccccc1)N1CCCCC1 (stereo unspecified),-2,25,10,28,-5,nt,nt
Cc1cc(NC(=O)CCCSc2nc(-c3ccco3)cc(C(F)(F)F)n2)no1,-2,-6,-5,11,2,nt,nt
CCCCCCc1cc2cc(S(=O)(=O)c3ccc(Cl)cc3)c(=O)oc2cc1O,2,-13,6,75*,-4,34,nt
Cc1cc(C(=O)CN2CCC(C)CC2)c(C)n1-c1ccccc1F,-3,2,1,66*,-3,76*,70*
